Source: ChEMBL document CHEMBL1142819, “Synthesis of benzoyl phenyl benzoates as effective inhibitors for phospholipase A2 and hyaluronidase enzymes” (Bioorg Med Chem Lett, 2005)
Active and inactive are the calls of the source. No cut-off for these calls is given here.

Tests used:
[1] = tested on: Daboia russelii russelii; assay: Percent inhibition of hyaluronidase from Vipera russelli russelli venom; parameters: concentration or dose not given beside the values; details: concentration not given here
[2] = tested on: Protobothrops elegans; assay: Percent inhibition of hyaluronidase from Trimeresurus elegans venom; NI = No inhibition
[3] = tested on: Naja melanoleuca; assay: Percent inhibition of hyaluronidase from Naja melanoleuca venom; NI = No inhibition
[4] = target: T1, Basic phospholipase A2 PLA-A (Trimeresurus flavoviridis, UniProt P59264); assay: In vitro inhibitory concentration against phospholipase A2 of Trimeresurus flavoviridis venom; parameters: species or system Protobothrops flavoviridis
T1 sequence (P59264 whole entry): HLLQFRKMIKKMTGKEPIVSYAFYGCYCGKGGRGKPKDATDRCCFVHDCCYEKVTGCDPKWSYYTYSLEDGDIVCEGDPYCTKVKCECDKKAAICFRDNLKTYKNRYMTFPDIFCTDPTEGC

[5] = target: Acidic phospholipase A2 EC-I (Echis carinatus, UniProt Q7T3S7); assay: In vitro inhibitory concentration against phospholipase A2 of Echis carinatus venom
[6] = target: T2, Basic phospholipase A2 1 (Naja melanoleuca, UniProt P00599); assay: In vitro inhibitory concentration against phospholipase A2 of Naja melanoleuca venom
T2 sequence (P00599 whole entry): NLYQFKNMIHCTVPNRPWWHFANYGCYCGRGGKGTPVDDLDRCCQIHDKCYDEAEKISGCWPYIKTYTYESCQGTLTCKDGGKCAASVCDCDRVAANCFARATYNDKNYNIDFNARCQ

[7] = In vitro Inhibitory concentration against phospholipase A2 activity of synovial fluid; parameters: species or system Homo sapiens
[8] = tested on: Naja naja; assay: Percent inhibition of hyaluronidase from Naja naja naja venom; parameters: concentration or dose not given beside the values; details: concentration not given here
[9] = tested on: Mus musculus; assay: Edema ratio expressed as weight of edematous leg to 100/weight of normal leg in mice upon injection of 300 uM compound preincubated with 1 ug phospholipase A2 of Synovial fluid at 37 C for 1 hr into the mice foot pads; assay type: functional
Summary of the method: (§1)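 Each PLA2 enzyme (1 µg) was preincubated with compound (300 µM) at 37 °C for 1 h, then injected into the right hind footpad of mice (22–24 g) in saline. The left footpad received saline as control. After 45 min the mice were killed, and both legs were cut at the ankle and weighed. Edema ratio = edematous leg weight × 100 / normal leg weight. Results given as mean SD (n = 4); Student's t test, P < 0.05.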

[10] = tested on: Mus musculus; assay: Edema ratio expressed as weight of edematous leg to 100/weight of normal leg in mice upon injection of 300 uM compound preincubated with 1 ug phospholipase A2 of Trimeresurus flavoviridis at 37 C for 1 hr into the mice foot pads; assay type: functional; summary of the method: as §1
[11] = tested on: Mus musculus; assay: Edema ratio expressed as weight of edematous leg to 100/weight of normal leg in mice upon injection of 300 uM compound pre-incubated with 1 ug phospholipase A2 of Naja melanoleuca at 37 degree C for 1 h into mice foot pads; assay type: functional; summary of the method: as §1
[12] = tested on: Daboia russelii russelii; assay: Percent inhibition of hyaluronidase from Vipera russelli russelli venom; NI = No inhibition
[13] = tested on: Protobothrops elegans; assay: Percent inhibition of hyaluronidase from Trimeresurus elegans venom; parameters: concentration or dose not given beside the values; details: concentration not given here
[14] = tested on: Naja naja; assay: Percent inhibition of hyaluronidase from Naja naja naja venom; NI = No inhibition
[15] = tested on: Mus musculus; assay: Edema ratio expressed as weight of edematous leg to 100/weight of normal leg in mice upon injection of 300 uM compound pre-incubated with 1 ug phospholipase A2 of Echis carinatus at 37 C for 1 h into the mice foot pads; assay type: functional; summary of the method: as §1

Chain of Acidic phospholipase A2 EC-I (Q7T3S7 17-136 limits assumed): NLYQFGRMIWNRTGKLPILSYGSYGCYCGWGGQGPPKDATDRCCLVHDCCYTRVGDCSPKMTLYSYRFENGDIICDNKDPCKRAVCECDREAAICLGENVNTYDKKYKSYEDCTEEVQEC

| Structure (SMILES) | inhibition [1] [%] | inhibition [2] | inhibition [3] | IC50 [4] [µM] | IC50 [5] [µM] | IC50 [6] [µM] | IC50 [7] [µM] | inhibition [8] [%] | Ratio [9] | Ratio [10] | Ratio [11] | inhibition [12] | inhibition [13] [%] | inhibition [14] | Ratio [15] |
| --- | --- | --- | --- | --- | --- | --- | --- | --- | --- | --- | --- | --- | --- | --- | --- |
| Cc1ccc(OC(=O)c2ccccc2)c(C(=O)c2ccccc2)c1 | 28.2 | inactive | inactive | 69 | 94 | 60 | 46 | 13.9 | 109 | 105 |  |  |  |  |  |
| Cc1ccc(OC(=O)c2ccccc2C)c(C(=O)c2ccccc2C)c1 |  |  |  | 139 | 105 | 98 | 86 | 58.7 | 106 |  | 102 | inactive | 42.4 |  |  |
| Cc1cc(C(=O)c2cccc(Cl)c2Cl)ccc1OC(=O)c1ccccc1 | 26.2 |  |  | 89 | 112 | 132 | 156 |  |  |  |  |  | 33.1 | inactive |  |
| Cc1ccc(C(=O)Oc2ccc(C(=O)c3ccccc3C)cc2C)cc1 | 36.9 |  |  | 75 | 87 | 73 | 56 | 42.4 | 101 |  |  |  | 48.9 |  |  |
| Cc1ccc(OC(=O)c2cccc(Cl)c2)c(C(=O)c2cccc(Cl)c2)c1 | 87.8 |  |  | 2.5 | 2.3 | 2.9 | 2.5 | 89.3 | 101 | 102 | 101 |  | 92.5 |  | 101 |
| Cc1ccc(C(=O)Oc2ccc(C)cc2C(=O)c2ccc(C)cc2)cc1 | 46 |  | inactive | 108 | 96 | 57 | 123 | 69.3 |  |  | 103 |  | 76.8 |  |  |
| O=C(Oc1ccc(Cl)cc1C(=O)c1cccc(Cl)c1Cl)c1ccccc1 | 71.6 |  |  | 46 | 40 | 53 | 32 | 85.3 | 102 | 105 | 104 |  | 76.8 |  | 103 |
| C[C@H]1[C@H](C)CC[C@]2(C(=O)O)CC[C@]3(C)C(=CC[C@@H]4[C@@]5(C)CC[C@H](O)C(C)(C)[C@@H]5CC[C@]43C)[C@H]12 [URSOLIC ACID] |  |  |  |  | 2.3 | 2.9 |  |  |  |  |  |  |  |  |  |
